Assay results published in the RNAGym collection of RNA variant scans (doi:10.1126/science.aae0568).
Fewer inactive variants are shown than the library holds.

B1: tRNA (parent)
chain: GUUCCGUUGGCGUAAUGGUAACGCGUCUCCCUCCUAAGGAGAAGACUGCGGGUUCGAGUCCCGUACGGAACG

Variants of: B1
Test: yeast fitness relative to wild type (ratio to wild type); higher = fitter; tRNA-Arg(CCU), competitive growth, 37 C, YPD
How it was run: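 Genotype frequency changes were the basis for Darwinian fitness relative to wild type. The frequencies came from 100-nucleotide paired-end sequencing of gene amplicons from the start population and each end population of pooled yeast strains with tRNA-Arg(CCU) gene variants at the native locus. Competition ran in YPD at 37°C for 24 hours in six replicates, genotypes needed ≥ 100 starting reads, and estimates < 0.5 were set to 0.5.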
C4U C5G C29U U32A C33U G67U A70G gave a yeast fitness of 0.54. For C4U C5G C34U U54A, the yeast fitness was ≤ 0.5. In the case of C4U C5G C60A, the yeast fitness is reported as ≤ 0.5. With C4U C5G G9A G51C the yeast fitness was ≤ 0.5. For C4U C5G G12A A14U U54A A57U, the yeast fitness was ≤ 0.5. For C4U C5G G18C C34U A69C, the yeast fitness was ≤ 0.5. Work on C4U C5G G41A yielded a yeast fitness of 0.505. For C4U C5G G41A A70G, the yeast fitness was ≤ 0.5. With C4U C5G U7G C33A A70U the yeast fitness was ≤ 0.5. Work on C4U C5G U28C A70C yielded a yeast fitness of 0.637. In the case of C4U C5G U28C C61A, the yeast fitness is reported as ≤ 0.5. In the case of C4U C5G U28C G67C, the yeast fitness is reported as 0.909. In the case of C4U C5U, the yeast fitness is reported as 1.01. In the case of C4U C5U A14C G68A, the yeast fitness is reported as ≤ 0.5. Work on C4U C11A A14C U28A C31U A37U G39A A42G yielded a yeast fitness of 0.645. With C4U C11A A37C the yeast fitness was 0.569. With C4U C11A A37C A65C the yeast fitness was ≤ 0.5. For C4U C11A A42G G48C A65U, the yeast fitness was 0.555. Work on C4U C11A A65C yielded a yeast fitness of 0.538. With C4U C11A C22U A42U the yeast fitness was 0.577. For C4U C11A C46U U59C, the yeast fitness was ≤ 0.5. With C4U C11A G12A A42U C49U G51A the yeast fitness was ≤ 0.5. For C4U C11A G12A G48A A57C, the yeast fitness was ≤ 0.5. In the case of C4U C11A G39A G51A G67C, the yeast fitness is reported as ≤ 0.5. With C4U C11A G67U the yeast fitness was ≤ 0.5. With C4U C11A U28A C31U G51C G56A the yeast fitness was ≤ 0.5. Work on C4U C11G A45U yielded a yeast fitness of 0.545. Work on C4U C11G C24A A36U A43C yielded a yeast fitness of 0.55. For C4U C11G C29U C62U G67C, the yeast fitness was ≤ 0.5. In the case of C4U C11G C29U U59G, the yeast fitness is reported as ≤ 0.5. Variant C4U C11G C34U has a yeast fitness of 0.551. With C4U C11G C34U C55U the yeast fitness was ≤ 0.5. For C4U C11G C34U G56A, the yeast fitness was ≤ 0.5. For C4U C11G G18A U26C G52C, the yeast fitness was ≤ 0.5. For C4U C11G G18C U47A G63A, the yeast fitness was ≤ 0.5. For C4U C11G G56C, the yeast fitness was ≤ 0.5. For C4U C11U A43U C55G, the yeast fitness was ≤ 0.5. With C4U C11U A45U A57U the yeast fitness was 0.655. In the case of C4U C11U C22G, the yeast fitness is reported as 0.629. With C4U C11U C22G A45U the yeast fitness was ≤ 0.5. With C4U C11U C30G the yeast fitness was ≤ 0.5. With C4U C11U C31G C46A G63C A65U the yeast fitness was ≤ 0.5. With C4U C11U C33U the yeast fitness was 0.575. C4U C11U C34G A40C G51C gave a yeast fitness of 0.534. In the case of C4U C11U G25C, the yeast fitness is reported as 0.747. With C4U C11U G25C G41A the yeast fitness was 0.706. C4U C11U G44C showed a yeast fitness of 0.702. With C4U C11U G44C C49U A70U the yeast fitness was ≤ 0.5. For C4U C11U U13C C33G A40C, the yeast fitness was ≤ 0.5. Work on C4U C11U U35A yielded a yeast fitness of 0.523. Variant C4U C22G A42G has a yeast fitness of 0.695. In the case of C4U C22G C27U G50A G63A, the yeast fitness is reported as ≤ 0.5. For C4U C22G C29G C31A A69C, the yeast fitness was ≤ 0.5. Variant C4U C22G C33A A36C A43G C55G has a yeast fitness of 0.742. In the case of C4U C22G U28A A36U A65U, the yeast fitness is reported as ≤ 0.5. With C4U C22G U28A A36U C55G C62U the yeast fitness was ≤ 0.5. In the case of C4U C22G U28A A36U C66U, the yeast fitness is reported as ≤ 0.5. With C4U C22G U28A A36U G51A the yeast fitness was ≤ 0.5. For C4U C22G U28C U59C, the yeast fitness was ≤ 0.5. Variant C4U C22G U59C has a yeast fitness of 0.712. Work on C4U C22U yielded a yeast fitness of 0.76. With C4U C22U A45G C66G the yeast fitness was ≤ 0.5. For C4U C22U C27U G58C, the yeast fitness was ≤ 0.5. With C4U C22U C33U A42C A57G the yeast fitness was ≤ 0.5. C4U C22U C62U gave a yeast fitness of 0.62. In the case of C4U C22U G23A, the yeast fitness is reported as ≤ 0.5. In the case of C4U C24A, the yeast fitness is reported as 0.574. With C4U C24A A43G G63C the yeast fitness was ≤ 0.5. For C4U C24A A57U C60A G68C, the yeast fitness was ≤ 0.5. For C4U C24A C30G A65U C66A, the yeast fitness was ≤ 0.5. With C4U C24A G44C G50C U54G C61G the yeast fitness was ≤ 0.5. For C4U C24A U47G U59C, the yeast fitness was ≤ 0.5. With C4U C24G A36C A70C the yeast fitness was ≤ 0.5. Work on C4U C24G A37G yielded a yeast fitness of 0.567. In the case of C4U C24G C30G C31U U35A A36U G44A G63C, the yeast fitness is reported as 0.654. In the case of C4U C24G C34A A45C G56A C61A A65C A69C A70G, the yeast fitness is reported as 0.597. In the case of C4U C24G C49U C60U C61A, the yeast fitness is reported as 0.58. C4U C24G C61U gave a yeast fitness of 0.555. C4U C24G U26A U28G showed a yeast fitness of 0.539. With C4U C24G U26A U28G C66A the yeast fitness was ≤ 0.5. For C4U C24G U26A U28G G68C, the yeast fitness was ≤ 0.5. With C4U C24U A36C the yeast fitness was ≤ 0.5. With C4U C24U A43G C60U C61G the yeast fitness was ≤ 0.5. In the case of C4U C24U C27G, the yeast fitness is reported as ≤ 0.5. Work on C4U C24U C30A yielded a yeast fitness of 0.597. In the case of C4U C24U C55U, the yeast fitness is reported as ≤ 0.5. C4U C27A gave a yeast fitness of 0.737. With C4U C27A A43U G51C the yeast fitness was ≤ 0.5. In the case of C4U C27A C31U C60G, the yeast fitness is reported as ≤ 0.5. C4U C27G gave a yeast fitness of 0.656. Work on C4U C27G A45C yielded a yeast fitness of 0.564. With C4U C27G A65U the yeast fitness was ≤ 0.5. For C4U C27G A65U A70G, the yeast fitness was ≤ 0.5. For C4U C27G C31G, the yeast fitness was ≤ 0.5. With C4U C27G C33U A57G the yeast fitness was ≤ 0.5. C4U C27U gave a yeast fitness of 1.02. C4U C27U A45C G48A G56C showed a yeast fitness of 0.612. With C4U C27U A57C C61U the yeast fitness was ≤ 0.5. With C4U C27U C29G A42C C55G the yeast fitness was ≤ 0.5. For C4U C27U C31G C55U, the yeast fitness was ≤ 0.5. Work on C4U C27U G39C G52A G56A yielded a yeast fitness of 0.614. For C4U C27U U35C C61G, the yeast fitness was ≤ 0.5. For C4U C27U U64C, the yeast fitness was 0.757. In the case of C4U C29A A36C A40U G51A G68C, the yeast fitness is reported as ≤ 0.5. With C4U C29A C31G A42C A45U A69U the yeast fitness was ≤ 0.5. Work on C4U C29A G52C C55A U59G yielded a yeast fitness of 0.554. C4U C29A G52C C55G U59G showed a yeast fitness of 0.656. In the case of C4U C29A G52C U54C C55A U59G, the yeast fitness is reported as ≤ 0.5. For C4U C29G C30U, the yeast fitness was ≤ 0.5. C4U C29U C31U showed a yeast fitness of 0.538. In the case of C4U C29U G63A, the yeast fitness is reported as 0.517. With C4U C30A the yeast fitness was 0.917. In the case of C4U C30A A37U G44C U53A, the yeast fitness is reported as ≤ 0.5. For C4U C30A A43G, the yeast fitness was 0.728. Variant C4U C30A A45G C55G A65G has a yeast fitness of 0.636. For C4U C30A C66U, the yeast fitness was 0.82. With C4U C30A G50C G56A C62U G67U the yeast fitness was ≤ 0.5. C4U C30A G68A showed a yeast fitness of 0.786. For C4U C30A U59C A69C, the yeast fitness was 0.568. With C4U C30U A57G G68A the yeast fitness was 0.525. Variant C4U C30U C31G has a yeast fitness of 0.583. With C4U C30U U54A the yeast fitness was ≤ 0.5. For C4U C31G A40G A45C U53A A70U, the yeast fitness was ≤ 0.5. With C4U C31G C34U A43U the yeast fitness was 0.786. In the case of C4U C31G U47C G48C, the yeast fitness is reported as ≤ 0.5. In the case of C4U C31U A37U G67A G68A, the yeast fitness is reported as ≤ 0.5. Work on C4U C31U A40U A69U yielded a yeast fitness of 0.625. For C4U C31U A43U G48A U53A, the yeast fitness was ≤ 0.5. Variant C4U C31U C55G U59A has a yeast fitness of 0.546. For C4U C31U C60A, the yeast fitness was ≤ 0.5. Variant C4U C31U C61G has a yeast fitness of 0.58. Variant C4U C33A A40U has a yeast fitness of 0.564. With C4U C33A A40U G68A the yeast fitness was ≤ 0.5. With C4U C33A A42G the yeast fitness was ≤ 0.5. For C4U C33A U54C, the yeast fitness was ≤ 0.5. Variant C4U C33G has a yeast fitness of 0.722. With C4U C33G A70G the yeast fitness was ≤ 0.5. With C4U C33U the yeast fitness was 0.789. In the case of C4U C33U G44A, the yeast fitness is reported as ≤ 0.5. In the case of C4U C34A A43U U47C C62G C66A, the yeast fitness is reported as ≤ 0.5. For C4U C34A C46U U47A, the yeast fitness was ≤ 0.5. For C4U C34A G44C, the yeast fitness was 0.636. With C4U C34G A69G the yeast fitness was ≤ 0.5. With C4U C34G G52U the yeast fitness was 0.62. With C4U C34G U35A A42U C60U the yeast fitness was ≤ 0.5. For C4U C34U A40C G41A C62U A65U, the yeast fitness was ≤ 0.5. C4U C34U A43C A69U gave a yeast fitness of 0.557. For C4U C46A G67C, the yeast fitness was ≤ 0.5. Work on C4U C46G C61G A65C yielded a yeast fitness of 0.588. For C4U C46U A69C, the yeast fitness was 0.817. Work on C4U C46U A69U yielded a yeast fitness of 1.16. With C4U C46U C49G U59C the yeast fitness was ≤ 0.5. With C4U C49A A57C A69U the yeast fitness was ≤ 0.5. Work on C4U C49A C66U yielded a yeast fitness of 0.612. In the case of C4U C55A A65U, the yeast fitness is reported as ≤ 0.5. Work on C4U C55U yielded a yeast fitness of 0.694. C4U C55U A65G showed a yeast fitness of 0.554. With C4U C55U C66A the yeast fitness was ≤ 0.5. In the case of C4U C60G G63C, the yeast fitness is reported as ≤ 0.5. For C4U C60U C62A, the yeast fitness was ≤ 0.5. C4U C61U gave a yeast fitness of 0.977. In the case of C4U C61U A70G, the yeast fitness is reported as 0.777. Variant C4U C66A G68C has a yeast fitness of 0.546. C4U C66U showed a yeast fitness of 0.978. For C4U G6A A14C A65U, the yeast fitness was ≤ 0.5. With C4U G6A A15U A20C G25C U35A the yeast fitness was ≤ 0.5. In the case of C4U G6A A15U A20C G25C U35A A45U, the yeast fitness is reported as ≤ 0.5.
